What was measured:
HOP-62 = test: Cytotoxicity against human HOP62 cells; format: cell-based
Summary of the method: (§1)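 Tested in the NCI in vitro disease-oriented human tumour cell line screen, with screening performed by NCI. Growth was read by SRB signal over the drug incubation period at five concentrations: 100, 10, 1.0, 0.1 and 0.01 μM. GI50 is the concentration that reduces growth of treated cells to half that of control cells.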

OVCAR-4 = test: Antiproliferative activity against human OVCAR4 cells by SRB assay; format: functional
Summary of the method: (§2)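 Tested in the NCI in vitro human tumor cell line screen, run by the National Cancer Institute. Each compound was given at five concentrations (100, 10, 1.0, 0.1 and 0.01 μM). GI50 is the drug concentration that reduces growth of treated cells to half that of control cells during drug incubation, judged from the SRB signal.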

NCI-H522 [1] = test: Cytotoxicity against human NCI-H522 cells; format: cell-based; summary of the method: as §1
HL-60(TB) = test: Cytotoxicity against human HL-60(TB) cells; format: cell-based
MOLT-4 = test: Antiproliferative activity against human MOLT4 cells by SRB assay; format: functional; summary of the method: as §2
EKVX [2] = test: Antiproliferative activity against human EKVX cells by SRB assay; format: functional; summary of the method: as §2
EKVX [3] = test: Cytotoxicity against human EKVX cells; format: cell-based; summary of the method: as §1
MDA-MB-435 = test: Antiproliferative activity against human MDA-MB-435 cells by SRB assay; format: functional; summary of the method: as §2
PC-3 = test: Cytotoxicity against human PC3 cells; format: cell-based
OVCAR-3 = test: Cytotoxicity against human OVCAR3 cells; format: cell-based; summary of the method: as §1
CAKI-1 [4] = test: Antiproliferative activity against human Caki1 cells by SRB assay; format: functional; summary of the method: as §2
Histone deacetylase = test: Inhibition of HDAC in human HeLa cells using Ac-Arg-Gly-Lys(Ac)-AMC as fluorescent substrate after 20 mins by fluorescence assay; format: cell-based
M14 [5] = test: Antiproliferative activity against human M14 cells by SRB assay; format: functional; summary of the method: as §2
MDA-MB-231 [6] = test: Antiproliferative activity against human MDA-MB-231 cells by SRB assay; format: functional; summary of the method: as §2
KM12 [7] = test: Antiproliferative activity against human KM12 cells by SRB assay; format: functional; summary of the method: as §2
SK-OV-3 = test: Cytotoxicity against human SKOV3 cells; format: cell-based
SK-MEL-28 [8] = test: Antiproliferative activity against human SK-MEL-28 cells by SRB assay; format: functional; summary of the method: as §2
SNB-19 [9] = test: Antiproliferative activity against human SNB19 cells by SRB assay; format: functional; summary of the method: as §2
SN12C = test: Cytotoxicity against human SN12C cells; format: cell-based
Summary of the method: (§3)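 Screened by NCI in its in vitro disease-oriented human tumour cell line panel. Compounds tested at five concentrations (100, 10, 1.0, 0.1 and 0.01 μM). Growth read by sulforhodamine B (SRB) signal. GI50 is the concentration reducing growth of treated cells to half that of control cells during the drug incubation.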

NCI-H23 [10] = test: Cytotoxicity against human NCI-H23 cells; format: cell-based
LOX IMVI = test: Antiproliferative activity against human LOXIMVI cells by SRB assay; format: functional; summary of the method: as §2
SF-295 = test: Antiproliferative activity against human SF295 cells by SRB assay; format: functional; summary of the method: as §2
HT-29 = test: Cytotoxicity against human HT-29 cells; format: cell-based; summary of the method: as §1
CAKI-1 [11] = test: Cytotoxicity against human Caki1 cells; format: cell-based
RPMI-8226 = test: Cytotoxicity against human RPMI8226 cells; format: cell-based; summary of the method: as §1
NCI-H322M = test: Antiproliferative activity against human NCI-H322M cells by SRB assay; format: functional; summary of the method: as §2
SK-MEL-28 [12] = test: Cytotoxicity against human SK-MEL-28 cells; format: cell-based
786-0 [13] = test: Cytotoxicity against human 786-0 cells; format: cell-based
CCRF-CEM = test: Cytotoxicity against human CCRF-CEM cells; format: cell-based
M14 [14] = test: Cytotoxicity against human M14 cells; format: cell-based
UACC-62 = test: Antiproliferative activity against human UACC62 cells by SRB assay; format: functional
Summary of the method: (§4)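 Cell growth was tested in the NIH in vitro disease-oriented human tumor cell line screen, which NCI ran for these compounds. Compounds were tested at five concentrations (100, 10, 1.0, 0.1 and 0.01 μM), and growth was read by SRB signal. GI50 is the drug concentration that reduces growth of treated cells to half that of control cells during drug incubation.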

RXF 393 = test: Antiproliferative activity against human RXF393 cells by SRB assay; format: functional; summary of the method: as §2
MCF7 = test: Cytotoxicity against human MCF7 cells; format: cell-based
HCT-15 [15] = test: Cytotoxicity against human HCT15 cells; format: cell-based; summary of the method: as §1
OVCAR-8 [16] = test: Antiproliferative activity against human OVCAR8 cells by SRB assay; format: functional; summary of the method: as §2
SF-268 = test: Cytotoxicity against human SF268 cells; format: cell-based; summary of the method: as §1
TK-10 [17] = test: Cytotoxicity against human TK10 cells; format: cell-based; summary of the method: as §3
IGROV-1 = test: Antiproliferative activity against human IGROV1 cells by SRB assay; format: functional; summary of the method: as §2
MDA-MB-468 = test: Antiproliferative activity against human MDA-MB-468 cells by SRB assay; format: functional; summary of the method: as §2
UACC-257 [18] = test: Antiproliferative activity against human UACC257 cells by SRB assay; format: functional; summary of the method: as §4
[19] = Cytotoxicity against human Hs 578T cells; format: cell-based
SW-620 = test: Antiproliferative activity against human SW620 cells by SRB assay; format: functional; summary of the method: as §4
UO-31 = test: Cytotoxicity against human UO31 cells; format: cell-based; summary of the method: as §3
A498 [20] = test: Antiproliferative activity against human A498 cells by SRB assay; format: functional; summary of the method: as §2
T47D = test: Cytotoxicity against human T47D cells; format: cell-based; summary of the method: as §3
SK-MEL-2 = test: Cytotoxicity against human SK-MEL-2 cells; format: cell-based; summary of the method: as §1
SK-MEL-5 = test: Cytotoxicity against human SK-MEL-5 cells; format: cell-based
DU-145 = test: Antiproliferative activity against human DU145 cells by SRB assay; format: functional; summary of the method: as §2
MDA-MB-231 [21] = test: Cytotoxicity against human MDA-MB-231 cells; format: functional; summary of the method: as §1
UACC-257 [22] = test: Cytotoxicity against human UACC257 cells; format: cell-based; summary of the method: as §3
SNB-19 [23] = test: Cytotoxicity against human SNB19 cells; format: cell-based; summary of the method: as §3
TK-10 [24] = test: Antiproliferative activity against human TK10 cells by SRB assay; format: functional; summary of the method: as §4
HCT-15 [25] = test: Antiproliferative activity against human HCT15 cells by SRB assay; format: functional; summary of the method: as §2
OVCAR-8 [26] = test: Cytotoxicity against human OVCAR8 cells; format: cell-based
NCI-H522 [27] = test: Antiproliferative activity against human NCI-H522 cells by SRB assay; format: functional; summary of the method: as §2
A498 [28] = test: Cytotoxicity against human A498 cells; format: cell-based
KM12 [29] = test: Cytotoxicity against human KM12 cells; format: cell-based
786-0 [30] = test: Antiproliferative activity against human 786-0 cells by SRB assay; format: functional; summary of the method: as §2
NCI-H226 = test: Antiproliferative activity against human NCI-H226 cells by SRB assay; format: functional; summary of the method: as §2
SF-539 = test: Antiproliferative activity against human SF539 cells by SRB assay; format: functional; summary of the method: as §2
COLO 205 = test: Antiproliferative activity against human COLO205 cells by SRB assay; format: functional; summary of the method: as §2
Malme-3M = test: Antiproliferative activity against human MALME-3M cells by SRB assay; format: functional; summary of the method: as §2
NCI-H23 [31] = test: Antiproliferative activity against human NCI-H23 cells by SRB assay; format: functional; summary of the method: as §2

O=C(/C=C/c1cn(C(/C=C/c2ccccc2)Cc2ccccc2)nn1)NO (stereo not drawn)
LC50 (HOP-62): 18300 nM
GI50 (OVCAR-4): 1750 nM
LC50 (NCI-H522 [1]): 6360 nM
LC50 (HL-60(TB)): > 100000 nM
GI50 (MOLT-4): 493 nM
GI50 (EKVX [2]): 1460 nM
LC50 (EKVX [3]): 87400 nM
GI50 (MDA-MB-435): 866 nM
LC50 (PC-3): > 100000 nM
LC50 (OVCAR-3): 8700 nM
GI50 (CAKI-1 [4]): 440 nM
IC50 (Histone deacetylase): 77 nM
GI50 (M14 [5]): 1180 nM
GI50 (MDA-MB-231 [6]): 2210 nM
GI50 (KM12 [7]): 1930 nM
LC50 (SK-OV-3): 13300 nM
GI50 (SK-MEL-28 [8]): 1300 nM
GI50 (SNB-19 [9]): 2000 nM
LC50 (SN12C): > 100000 nM
LC50 (NCI-H23 [10]): 8680 nM
GI50 (LOX IMVI): 521 nM
GI50 (SF-295): 291 nM
LC50 (HT-29): > 100000 nM
LC50 (CAKI-1 [11]): 6250 nM
LC50 (RPMI-8226): > 100000 nM
GI50 (NCI-H322M): 1370 nM
LC50 (SK-MEL-28 [12]): 9400 nM
LC50 (786-0 [13]): 6450 nM
LC50 (CCRF-CEM): > 100000 nM
LC50 (M14 [14]): 16500 nM
GI50 (UACC-62): 898 nM
GI50 (RXF 393): 1210 nM
LC50 (MCF7): 93200 nM
LC50 (HCT-15 [15]): 74500 nM
GI50 (OVCAR-8 [16]): 630 nM
LC50 (SF-268): 9170 nM
LC50 (TK-10 [17]): 12900 nM
GI50 (IGROV-1): 836 nM
GI50 (MDA-MB-468): 1520 nM
GI50 (UACC-257 [18]): 1680 nM
LC50 [19]: 74600 nM
GI50 (SW-620): 892 nM
LC50 (UO-31): 6570 nM
GI50 (A498 [20]): 1160 nM
LC50 (T47D): 61700 nM
LC50 (SK-MEL-2): 49200 nM
LC50 (SK-MEL-5): 5300 nM
GI50 (DU-145): 1080 nM
LC50 (MDA-MB-231 [21]): 53900 nM
LC50 (UACC-257 [22]): 93700 nM
LC50 (SNB-19 [23]): 18800 nM
GI50 (TK-10 [24]): 827 nM
GI50 (HCT-15 [25]): 1590 nM
LC50 (OVCAR-8 [26]): > 100000 nM
GI50 (NCI-H522 [27]): 386 nM
LC50 (A498 [28]): 5460 nM
LC50 (KM12 [29]): 34200 nM
GI50 (786-0 [30]): 1380 nM
GI50 (NCI-H226): 2440 nM
GI50 (SF-539): 1140 nM
GI50 (COLO 205): 1100 nM
GI50 (Malme-3M): 305 nM
GI50 (NCI-H23 [31]): 1510 nM

— ChEMBL document CHEMBL1806473, “Structure-based optimization of click-based histone deacetylase inhibitors” (Eur J Med Chem, 2011)
